Measurements: ChEMBL document CHEMBL4038302, “Fibroblast Activation Protein α Activated Tripeptide Bufadienolide Antitumor Prodrug with Reduced Cardiotoxicity” (J Med Chem, 2017)

Tests used:
MDA-MB-231 [1] = test: Antiproliferative activity against human MDA-MB-231 cells transfected with pCMV6 incubated for 48 hrs by MTT assay; type: functional, cell-based; conditions: MDA-MB-231, 48 h
In short: (§1)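 Cells grown in DMEM with 10% FBS and 1% penicillin-streptomycin at 37 °C, 5% CO2; 10% heat-inactivated FBS used during cytotoxicity testing to exclude serum FAP activity. Viability read by MTT; IC50 as mean ± SEM of at least three independent experiments. Transfected lines were made from MDA-MB-231 with human FAPα plasmid or empty pCMV6-Entry vector and checked by Western blot at 48 h.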

MDA-MB-231 [2] = test: Antiproliferative activity against FAP-alpha deficient human MDA-MB-231 cells incubated for 48 hrs by MTT assay; type: functional, cell-based; conditions: MDA-MB-231, 48 h; in short: as §1
Mus musculus [3] = test: Toxicity in BALB/C nude mouse xenografted with human MDA-MB-231 cells assessed as histopathologic change in lungh at 12 umol/kg, iv administered starting on day 5 measured after day 22 by hematoxylin-eosin staining-based assay; type: organism-based; conditions: in vivo
In short: (§2)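 Tissues from dosed xenograft mice fixed for 24 h and paraffin-embedded. Sections of 5 μm, H&E stained; heart, liver, spleen, lung, kidney and femur examined by a pathologist blind to treatment.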

Mus musculus [4] = test: Cardiotoxicity in BALB/C nude mouse xenografted with human MDA-MB-231 cells assessed as cytoplasmic vacuolization at 12 umol/kg, iv administered starting on day 5 measured after day 22 by hematoxylin-eosin staining-based assay; type: toxicity, organism-based; conditions: in vivo; in short: as §2
MDA-MB-231 [5] = test: Antitumor activity against human MDA-MB-231 cells xenografted in BALB/C nude mouse at 4 umol/kg, iv administered starting on day 5 measured after day 22 by Ki67 staining-based assay relative to control; type: functional
In short: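 Female BALB/C nude mice, MDA-MB-231 cells (1 × 10^7) injected subcutaneously in Matrigel–PBS 1:1. Daily iv dosing in 5% HS15 vehicle from day 5. Tumours fixed and paraffin-embedded, 5 μm sections, anti-Ki67 IHC, read blind by a pathologist. Proliferative index by image analysis, n = 6. Compared with 5% HS15 control by one-way ANOVA and Tukey's test.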

Mus musculus [6] = test: Cardiotoxicity in BALB/C nude mouse xenografted with human MDA-MB-231 cells assessed as change in left ventricular internal systole dimension at 12 umol/kg, iv administered starting on day 5 measured after day 22 by echocardiography; type: toxicity, organism-based; conditions: in vivo
In short: (§3)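 Same MDA-MB-231 xenograft mice, given daily iv doses in 5% HS15 from day 5. After 22 days of dosing, transthoracic echocardiography with a 21 MHz transducer under 1.5% isoflurane, supine. M-mode images taken from the parasternal short-axis view at the papillary muscle; IVSd, IVSs, LVIDd and LVIDs derived, n = 6.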

Mus musculus [7] = test: Cardiotoxicity in BALB/C nude mouse xenografted with human MDA-MB-231 cells assessed as change in left ventricular internal diastole dimension at 12 umol/kg, iv administered starting on day 5 measured after day 22 by echocardiography; type: toxicity, organism-based; conditions: in vivo; in short: as §3
Mus musculus [8] = test: Toxicity in BALB/C nude mouse xenografted with human MDA-MB-231 cells assessed as body weight change at 12 umol/kg, iv administered starting on day 5 measured after day 22; type: organism-based; conditions: in vivo
[9] = Acute toxicity in iv dosed Kunming mouse measured less than 4 hrs post dose; type: organism-based; conditions: in vivo
In short: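 Kunming mice (22.0−28.0 g), half male and half female, 10 groups of n = 10. Single iv dose on day 1 across five levels per compound (prodrug 29.98–50.00 μmol/kg; arenobufagin 4.50–8.00 μmol/kg). Watched continuously for 8 h for abnormal behaviour and deaths, then intermittently for 2 weeks, and sacrificed day 14. LD50 by Bliss method.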

Mus musculus [10] = test: Toxicity in BALB/C nude mouse xenografted with human MDA-MB-231 cells assessed as histopathologic change in femur at 12 umol/kg, iv administered starting on day 5 measured after day 22 by hematoxylin-eosin staining-based assay; type: organism-based; conditions: in vivo; in short: as §2
MDA-MB-231 [11] = test: Induction of apoptosis in human MDA-MB-231 cells xenografted in BALB/C nude mouse at 4 umol/kg, iv administered starting on day 5 measured after day 22 by tunnel assay relative to control; type: functional; conditions: in the assay text read “12 umol/kg” for “4 umol/kg”
In short: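 Paraffin tumour sections from dosed xenograft mice stained by in situ cell death detection (TUNEL), examined blind to treatment. Percentage of apoptotic cells quantified by image analysis. Mean ± SEM, n = 6, versus the 5% HS15 control.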

[12] = Cytotoxicity in BMSC (unknown origin) assessed as cell viability at 1000 nmol/L after 72 hrs by MTT assay; type: cell-based; conditions: unidentified, 1 µM
Mus musculus [13] = test: Cardiotoxicity in BALB/C nude mouse xenografted with human MDA-MB-231 cells assessed as change in interventricular septal systole dimension at 12 umol/kg, iv administered starting on day 5 measured after day 22 by echocardiography; type: toxicity, organism-based; conditions: in vivo; in short: as §3
Mus musculus [14] = test: Hepatotoxicity in BALB/C nude mouse xenografted with human MDA-MB-231 cells at 12 umol/kg, iv administered starting on day 5 measured after day 22 by hematoxylin-eosin staining-based assay; type: toxicity, organism-based; conditions: in vivo; in short: as §2
Mus musculus [15] = test: Cardiotoxicity in BALB/C nude mouse xenografted with human MDA-MB-231 cells assessed as change in interventricular septal diastole dimension at 12 umol/kg, iv administered starting on day 5 measured after day 22 by echocardiography; type: toxicity, organism-based; conditions: in vivo; in short: as §3
Mus musculus [16] = test: Toxicity in BALB/C nude mouse xenografted with human MDA-MB-231 cells assessed as histopathologic change in spleen at 12 umol/kg, iv administered starting on day 5 measured after day 22 by hematoxylin-eosin staining-based assay; type: organism-based; conditions: in vivo; in short: as §2
[17] = Safety index, ratio of test compound LD50 to arenobufagin LD50 for Kunming mouse; type: ADME; conditions: in vivo
In short: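 LD50 from single-dose iv acute toxicity in Kunming mice (five dose levels per compound, n = 10 per group, 14-day observation), calculated by Bliss method; ratio taken against arenobufagin LD50.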

MDA-MB-435 = test: Antiproliferative activity against wild type human MDA-MB-435 cells expressing FAP-alpha incubated for 48 hrs by MTT assay; type: functional, cell-based; conditions: MDA-MB-435, 48 h; in short: as §1
[18] = In vivo prodrug activation in tumor of BALB/C nude mouse xenografted with human MDA-MB-231 cells assessed as FAP-alpha mediated (S)-((3S,5R,8R,9S,10S,11S,13R,14S,17R)-11,14-dihydroxy-10,13-dimethyl-12-oxo-17-(2-oxo-2H-pyran-5-yl)hexadecahydro-1H-cyclopenta[a]phenanthren-3-yl) 2-amino-3-(1H-indol-3-yl)propanoate formation at 40 umol/L by LC-MS/MS analysis; design: species or system Neoplasm
In short: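 Tumour and heart tissue weighed and homogenized on ice in PBS, pH 7.4, then incubated with prodrug at 40 μmol/L. Bufalin at 2 μmol/L added as internal standard; reaction stopped with acetonitrile and spun at 18 000g for 30 min. Active form quantified by LC-MS/MS against a standard curve of 0.625–40 μmol/L; mean ± SEM of three samples.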

Mus musculus [19] = test: Nephrotoxicity in BALB/C nude mouse xenografted with human MDA-MB-231 cells at 12 umol/kg, iv administered starting on day 5 measured after day 22 by hematoxylin-eosin staining-based assay; type: toxicity, organism-based; conditions: in vivo; in short: as §2
MCF7 = test: Antiproliferative activity against FAP-alpha deficient human MCF7 cells incubated for 48 hrs by MTT assay; type: functional, cell-based; conditions: MCF7, 48 h; in short: as §1
Mus musculus [20] = test: Acute toxicity in Kunming mouse assessed as mortality at 12 umol/kg, iv after 8 hrs post dose; type: organism-based; conditions: in vivo

## C[C@]12CC[C@H](OC(=O)[C@H](Cc3c[nH]c4ccccc34)NC(=O)[C@@H]3CCCN3C(=O)CNC(=O)OCc3ccccc3)C[C@H]1CC[C@@H]1[C@@H]2[C@H](O)C(=O)[C@]2(C)[C@@H](c3ccc(=O)oc3)CC[C@]12O
MDA-MB-231 [1]
  IC50: 24 nM
MDA-MB-231 [2]
  IC50: 27 nM
Mus musculus [3]
  Activity: Non-Toxic
Mus musculus [4]
  Activity: Non-Toxic
MDA-MB-231 [5]
  Activity: 45 - 50%
Mus musculus [6]
  Activity: Non-Toxic
Mus musculus [7]
  Activity: Non-Toxic
Mus musculus [8]
  Activity: Non-Toxic
[9]
  LD50 at 4 h: 44 µmol/kg
Mus musculus [10]
  Activity: Non-Toxic
MDA-MB-231 [11]
  fold change (FC): 5
[12]
  Activity: Non-Toxic
Mus musculus [13]
  Activity: Non-Toxic
Mus musculus [14]
  Activity: Non-Toxic
Mus musculus [15]
  Activity: Non-Toxic
Mus musculus [16]
  Activity: Non-Toxic
[17]
  selectivity ratio: 6.5
MDA-MB-435
  IC50: 10.6 nM
[18]
  Drug metabolism: 19.82 µmol/L
Mus musculus [19]
  Activity: Non-Toxic
MCF7
  IC50: 11.6 nM
Mus musculus [20]
  Activity: Non-Toxic
